M4 ag: human M4 muscarinic receptor agonists, primary screen, CHO-K1 cells, Fluo-8 calcium fluorescence. Muscarinic acetylcholine receptor M4 (Homo sapiens), P08173. CHO-K1 hM4/Gqi5; vehicle 0%, full acetylcholine response 100%. activation, % at 3 µM. 0.14% of 360,000 active;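 active = activation above the run mean over all test wells plus 3 SD, cut at about 32% in these data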;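 note: peak over basal fluorescence ratio per well then scaled between controls; 0% = DMSO wells and 100% = acetylcholine at EC100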
Target sequence (P08173 whole entry, looked up): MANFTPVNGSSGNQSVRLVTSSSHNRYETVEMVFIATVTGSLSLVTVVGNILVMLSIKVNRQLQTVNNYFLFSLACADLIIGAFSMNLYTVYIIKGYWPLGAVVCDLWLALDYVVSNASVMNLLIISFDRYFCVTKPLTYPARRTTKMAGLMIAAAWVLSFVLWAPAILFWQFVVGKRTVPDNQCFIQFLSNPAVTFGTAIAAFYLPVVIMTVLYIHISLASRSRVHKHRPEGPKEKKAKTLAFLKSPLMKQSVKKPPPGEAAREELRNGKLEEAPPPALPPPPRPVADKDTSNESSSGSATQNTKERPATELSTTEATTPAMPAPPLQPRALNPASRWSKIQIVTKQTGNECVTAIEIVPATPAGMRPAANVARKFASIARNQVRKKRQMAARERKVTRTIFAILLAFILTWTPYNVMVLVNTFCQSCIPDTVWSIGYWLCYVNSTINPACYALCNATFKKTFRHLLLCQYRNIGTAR
CHRM5 agonist: human M5 muscarinic receptor agonists, primary screen, CHO-K1 cells, Fluo-8 calcium fluorescence | Muscarinic acetylcholine receptor M5 (Homo sapiens), P08912 | 0.19% of 360,000 active | activation, % at 3 µM | CHO-K1 hM5 cells; 0% DMSO wells, 100% maximal acetylcholine response | AID 624037, 2012;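 active = activation above the run's mean over test compounds plus 3 SD, cut at about 23% in these data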;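 note: signal is peak over basal fluorescence ratio across the kinetic read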
M4 antag: human M4 muscarinic receptor antagonists, primary screen, CHO cells, Fluo-8 calcium fluorescence. CHO-hM4 cells, ACh EC80. 0.73% of 360,000 active. inhibition, % at 3 µM. Muscarinic acetylcholine receptor M4 (Homo sapiens), P08173. AID 624125, 2012;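 active = inhibition above its plate's cutoff, the mean inhibition of sample wells plus 3 SD, cut at about 27% in these data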;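 note: 0% = acetylcholine EC80 with DMSO and 100% = DMSO without agonist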
M5 PAM: human M5 muscarinic receptor positive allosteric modulators, primary screen, CHO-K1 cells, Fluo-8 calcium fluorescence | CHO-K1 hM5, ACh EC20 PAM; 0% = ACh EC20, 100% = ACh EC100 | 0.3% of 360,000 active | activation, % at 3 µM | AID 624038, 2012 | Muscarinic acetylcholine receptor M5 (Homo sapiens), P08912;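 active = activation above the run cutoff, the mean activation of all test compounds plus 3 SD, cut at about 18% in these data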
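Assay system: CHO-K1 hM5 cells. Also added: acetylcholine at EC20 concentration, added after compound. Dosing: 3 µM, single dose. Times: compound preincubation 140 s before EC20 acetylcholine addition. Signal: Fluo-8 calcium fluorescence. Measure: % activation relative to EC20 and EC100 ACh responses. Repeats: singlicate, one well per test compound.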
M4 PAM: human M4 muscarinic receptor positive allosteric modulators, primary screen, CHO-K1 cells, Fluo-8 calcium fluorescence; Muscarinic acetylcholine receptor M4 (Homo sapiens), P08173; 0.4% of 360,000 active; CHO-K1 hM4/Gqi5, ACh EC20; 0% = ACh EC20, 100% = maximal ACh; activation, % at 3 µM; AID 624126, 2012;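 active = activation above its plate's cutoff, the mean activation of sample wells plus 3 SD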
CHRM5 antagonist: human M5 muscarinic receptor antagonists, primary screen, CHO cells, Fluo-8 calcium fluorescence | CHO-hM5 cells, ACh EC80 | AID 624040, 2012 | 0.59% of 360,000 active | inhibition, % at 3 µM | Muscarinic acetylcholine receptor M5 (Homo sapiens), P08912;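 active = inhibition above a per-plate cutoff, the mean of that plate's test compounds plus 3 SD, cut at about 27% in these data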;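 note: 0% = acetylcholine EC80 with DMSO and 100% = DMSO without agonist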
Active calls of the source: *. An excerpt weighted towards active compounds, which were near 1.8% of everything screened.

SMILES	M4 ag	CHRM5 agonist	M4 antag	M5 PAM	M4 PAM	CHRM5 antagonist
OCC1(Cc2ccccc2)CCCN(Cc2cn[nH]c2-c2ccccc2)C1 (configuration not stated)	15	-2	3	-17	-11	32*
CCOC(=O)c1ccc(NC(=S)N2CCC(O)CC2)cc1	1	-3	-7	0	2	11
N/N=C(/Cc1nc2ccccc2[nH]1)c1ccc([N+](=O)[O-])cc1	3	-2	15	4	-15	-3
O=c1[nH]c(C2CCN(S(=O)(=O)c3ccc(S(=O)(=O)NC4CC4)cc3)CC2)nc2c1nnn2Cc1cccc(F)c1	0	-4	45*	0	-20	7
CCOC(=O)C(NC(=O)C1C(C)N1S(=O)(=O)c1ccc(C)cc1)C(=O)OCC (configuration not stated)	1	-4	-2	-3	4	5
Cc1cc(OC(=O)C(C)(C)C)c([N+](=O)[O-])c(=O)[nH]1	1	1	-10	4	6	-3
Cc1ccn2c(NCc3ccccc3)c(-c3cccs3)nc2c1	2	-10	-18	1	20*	-12
CCC(O)(CCN1CCCCC1)c1ccccc1 (configuration not stated)	0	-10	33*	-23	-13	23
Cn1c(=O)c([N+](=O)[O-])c(Cl)c2ccccc21	-1	0	41*	-10	-15	17
COc1ccc(-c2csc(C(O)c3ccc(F)cc3)n2)cc1 (configuration not stated)	47*	9	-4	-11	-11	-1
CC1(C)Cc2c(sc3nc(N/N=C/c4ccccc4)[nH]c(=O)c23)CO1	2	9	1	25*	9	24
Cc1ccc(C(=O)CCC(=O)Nc2ncccc2C)cc1	2	8	-2	19*	20	0
COC(=O)[C@H]1[C@@H](C)N(Cc2ccccc2)C(=O)N[C@H]1c1cccc(C(F)(F)F)c1	4	5	-11	19*	12	-4
O=C(N/N=C\c1c(O)ccc2ccccc12)c1ccc(O)cc1	3	2	-5	2	-5	7
O=C(O)c1cccc(-n2c(-c3cnccn3)n[nH]c2=S)c1	1	3	-6	18*	4	-7
O=[N+]([O-])c1ccc(C2=NN(c3ccccc3)C(c3ccco3)C2)cc1 (configuration not stated)	41*	214*	37*	-31	-34	77*
COc1ccc(NC(=O)Nc2ccc3c(c2)C(=O)N([C@H](C)CO)C[C@H](C)[C@@H](CN(C)S(C)(=O)=O)O3)cc1	1	3	-8	2	11	1
CC1CCCC(NC(=O)COC(=O)c2ccc(Br)o2)C1C (configuration not stated)	2	-1	-3	4	22*	15
C=CCC1(CC=C)CCCN1C(=O)c1cc(COc2ccc(C)nc2)on1	21	3	20	-15	-10	51*
COc1ccc(NC(=O)Nc2sc(NS(=O)(=O)c3ccccc3)nc2C)cc1	1	-4	-11	-4	11	-1
O=C(c1ccccc1Nc1ccc(SC(F)F)cc1)N1CCCCC1	0	-4	20	6	36*	1
CCN(CC(=O)NC(C)C)C(=O)Cc1ccc(C)c(C)c1	0	-3	7	1	1	7
Cc1cc([N+](=O)[O-])nn1CC(=O)N/N=C/c1ccccc1O	0	1	0	1	-9	2
COCCNC(=O)CN1CCC(NC(=O)c2ccco2)CC1	1	0	-4	-7	-4	3
OC(CCCN1CCCCC1)(c1ccccc1)c1ccccc1	1	-1	47*	-18	-18	24
SMILES	M4 ag	CHRM5 agonist	M4 antag	M5 PAM	M4 PAM	CHRM5 antagonist
Cc1ccc(NC(=O)N2CCC(NC(=O)C(C)(C)C)CC2)cc1	0	-5	-6	42*	9	0
CCS(=O)(=O)N1Cc2cc(C(=O)NCCOC)nc(-c3cccc(-c4ccncc4)c3)c2[C@H]1CCO	1	1	2	2	-3	6
O=C(NCCCSc1ccccc1)c1cc(Br)ccc1O	13	1	2	-15	-9	33*
CCOC(=O)c1ccc(N2C(=O)C(O)=C(C(C)=O)C2c2ccc([N+](=O)[O-])cc2)cc1 (configuration not stated)	1	4	-2	19*	0	-5
CCN(CC(=O)Nc1ccc(OC)cc1)C(=O)c1cccc(S(=O)(=O)N2CCN(c3ccccc3)CC2)c1	7	-1	-3	-3	-5	9
c1ccc(-c2nnc(-c3ccccc3)o2)cc1	1	-1	-9	1	4	6
CC(=O)c1cn(CCOc2cc(C)ccc2C)c2ccccc12	12	0	17	-23	-17	33*
COc1ccccc1NC(=O)CCC(=O)N/N=C(/C)c1ccc(C)cc1	1	-2	-5	-1	0	2
COC(=O)CCCN1C(=O)NC(c2ccc(-c3ccccc3)cc2)C(C(=O)OCc2ccccc2)=C1C (configuration not stated)	0	1	4	2	1	-1
Cc1cccc(OCc2nnc(SCC(=O)N(C(C)C)C(C)C)n2Cc2ccco2)c1C	0	-1	-3	15	14	7
Cc1ccc(-n2c(CSc3nc(C)cc(C)n3)nnc2SCC(=O)Nc2nccs2)cc1	3	4	38*	9	25	-6
CCOC(=O)c1c(NC(=O)CSc2nnc(-c3ccccc3)o2)sc(C(C)=O)c1C	2	1	0	8	15*	-2
COc1cc2c(cc1OC)-c1cc(OCCN3CCOCC3)nc(=O)n1CC2	-1	-6	-6	25*	5	3
COC(=O)c1sccc1NC(=O)Nc1cccc(F)c1	0	-5	1	-4	0	3
CN(C)CC/C=C1\c2cc(Cl)ccc2Sc2cc(F)c(F)cc21	6	-20	98*	-36	-56	99*
CCC(NC(=O)CCCc1ccccc1)c1ccccc1 (configuration not stated)	0	-5	6	-4	-1	6
COC(=O)C1=C(C)NC(=O)/C1=C\N(C)C	1	-1	8	-1	-3	8
CC1=CC(C)(C)N(C(=O)c2ccccc2)c2ccccc21	-4	0	-11	2	7	-1

Bioassay records: PubChem BioAssay, The Scripps Research Institute Molecular Screening Center
